Reference: ChEMBL document CHEMBL4257570, “Discovery and optimization of a novel series of pyrazolyltetrahydropyran N-type calcium channel (Cav 2.2) blockers for the treatment of pain” (Bioorg Med Chem Lett, 2018)
pIC50: −log10 of the molar value. Calls of active or inactive are those of the source.

Legend:
[1] = Metabolic stability of human liver microsomes assessed as parent compound remaining after 10 mins; type: ADME, microsome; conditions: read-out: Stability
[2] = Metabolic stability of rat liver microsomes assessed as parent compound remaining after 10 mins; type: ADME, microsome; conditions: read-out: Stability
[3] = molecular target: T1, Voltage-dependent N-type calcium channel subunit alpha-1B (Homo sapiens, UniProt Q00975); experiment: Inhibition of Cav2.2 (unknown origin) expressed in HEK293 cells assessed as decrease in KCl depolarization-induced Ca2+ influx measured for 5 mins by fluorescence based FDSS assay; type: cell-based
Target sequence in this assay (Q00975 whole entry): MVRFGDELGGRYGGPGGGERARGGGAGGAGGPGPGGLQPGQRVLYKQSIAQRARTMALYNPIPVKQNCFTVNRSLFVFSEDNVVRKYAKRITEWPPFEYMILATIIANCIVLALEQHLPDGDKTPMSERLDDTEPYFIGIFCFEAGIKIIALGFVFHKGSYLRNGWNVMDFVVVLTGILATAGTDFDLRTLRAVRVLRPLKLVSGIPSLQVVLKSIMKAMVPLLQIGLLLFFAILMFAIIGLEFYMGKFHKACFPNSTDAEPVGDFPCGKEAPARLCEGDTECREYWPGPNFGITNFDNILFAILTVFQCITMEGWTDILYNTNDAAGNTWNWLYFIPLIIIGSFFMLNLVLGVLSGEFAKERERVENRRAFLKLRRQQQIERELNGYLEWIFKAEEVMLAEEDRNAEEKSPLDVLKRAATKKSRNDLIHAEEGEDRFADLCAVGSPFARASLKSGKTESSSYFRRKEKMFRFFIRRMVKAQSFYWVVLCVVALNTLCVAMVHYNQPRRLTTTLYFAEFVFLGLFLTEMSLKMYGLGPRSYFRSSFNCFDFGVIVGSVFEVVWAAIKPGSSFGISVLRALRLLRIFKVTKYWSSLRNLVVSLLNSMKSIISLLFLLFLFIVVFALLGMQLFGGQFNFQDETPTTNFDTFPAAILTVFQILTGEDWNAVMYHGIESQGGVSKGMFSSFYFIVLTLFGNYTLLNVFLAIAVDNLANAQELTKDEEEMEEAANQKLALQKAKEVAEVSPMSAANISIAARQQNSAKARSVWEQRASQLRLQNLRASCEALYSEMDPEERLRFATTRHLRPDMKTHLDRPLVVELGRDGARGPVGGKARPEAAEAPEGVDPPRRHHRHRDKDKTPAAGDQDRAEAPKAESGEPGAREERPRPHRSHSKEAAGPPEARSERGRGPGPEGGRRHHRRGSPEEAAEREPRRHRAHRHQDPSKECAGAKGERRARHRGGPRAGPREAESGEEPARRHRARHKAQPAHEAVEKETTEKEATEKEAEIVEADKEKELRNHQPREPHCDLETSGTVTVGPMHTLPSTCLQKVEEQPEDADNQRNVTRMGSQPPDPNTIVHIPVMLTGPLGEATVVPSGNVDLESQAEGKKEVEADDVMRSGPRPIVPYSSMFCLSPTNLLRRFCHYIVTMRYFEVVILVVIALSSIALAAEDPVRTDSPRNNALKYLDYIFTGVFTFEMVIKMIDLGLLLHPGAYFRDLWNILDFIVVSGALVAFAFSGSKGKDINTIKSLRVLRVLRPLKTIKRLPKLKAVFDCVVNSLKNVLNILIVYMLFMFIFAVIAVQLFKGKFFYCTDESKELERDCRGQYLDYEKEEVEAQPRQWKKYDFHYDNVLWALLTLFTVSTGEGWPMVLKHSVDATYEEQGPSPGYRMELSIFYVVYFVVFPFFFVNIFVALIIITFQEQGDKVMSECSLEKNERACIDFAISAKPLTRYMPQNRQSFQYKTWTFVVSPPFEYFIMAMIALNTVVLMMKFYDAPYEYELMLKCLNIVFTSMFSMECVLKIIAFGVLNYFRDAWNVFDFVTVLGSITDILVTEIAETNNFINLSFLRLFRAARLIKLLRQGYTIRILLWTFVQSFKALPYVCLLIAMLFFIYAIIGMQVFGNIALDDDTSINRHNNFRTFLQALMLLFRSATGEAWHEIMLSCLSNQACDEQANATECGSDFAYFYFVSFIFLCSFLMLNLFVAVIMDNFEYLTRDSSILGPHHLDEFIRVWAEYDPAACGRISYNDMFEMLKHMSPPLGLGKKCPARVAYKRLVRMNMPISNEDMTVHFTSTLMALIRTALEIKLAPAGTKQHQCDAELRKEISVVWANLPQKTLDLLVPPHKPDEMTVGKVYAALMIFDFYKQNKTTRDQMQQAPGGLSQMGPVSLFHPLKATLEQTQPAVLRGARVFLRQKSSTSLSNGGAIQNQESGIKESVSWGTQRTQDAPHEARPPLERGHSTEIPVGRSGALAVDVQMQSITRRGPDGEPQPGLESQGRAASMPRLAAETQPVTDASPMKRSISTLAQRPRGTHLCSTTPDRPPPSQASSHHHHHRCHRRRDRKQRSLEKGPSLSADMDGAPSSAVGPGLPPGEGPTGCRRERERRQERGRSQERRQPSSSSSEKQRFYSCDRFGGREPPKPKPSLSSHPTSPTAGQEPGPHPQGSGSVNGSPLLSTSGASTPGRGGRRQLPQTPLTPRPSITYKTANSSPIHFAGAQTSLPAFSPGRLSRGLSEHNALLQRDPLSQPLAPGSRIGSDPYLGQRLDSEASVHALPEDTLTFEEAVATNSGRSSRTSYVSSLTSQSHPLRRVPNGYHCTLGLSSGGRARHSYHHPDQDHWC

[4] = molecular target: Voltage-gated inwardly rectifying potassium channel KCNH2 (Homo sapiens, UniProt Q12809); experiment: Inhibition of human ERG
L-type calcium channel = L-type calcium channel (Homo sapiens, UniProt O60840+Q01668+Q13698+Q13936); experiment: Inhibition of L-type calcium channel (unknown origin) at 1 uM relative to control; type: protein assay
[5] = molecular target: T1, Voltage-dependent N-type calcium channel subunit alpha-1B; experiment: Inhibition of high frequency stimulation-induced Cav2.2 (unknown origin) expressed in HEK293 cells at -80 mV holding membrane potential by automated patch clamp assay; type: cell-based
Target sequence in this assay (Q00975 whole entry): as above

[6] = molecular target: T1, Voltage-dependent N-type calcium channel subunit alpha-1B; experiment: Inhibition of low frequency stimulation-induced Cav2.2 (unknown origin) expressed in HEK293 cells at -80 mV holding membrane potential by automated patch clamp assay; type: cell-based
Target sequence in this assay (Q00975 whole entry): as above

[7] = AUClast in rat at 6 mg/kg, po; type: ADME, organism-based; design: dose 6 mg/kg, route oral, time 0 - last; conditions: in vivo
Procedure, shortened: (§1)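 Rat PK: oral and intravenous dosing of the same compound in 20% hydroxypropyl-β-cyclodextrin, at 10.0/2.0 or 6.0/1.2 mg/kg po/iv.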

[8] = Clearance in rat at 6 mg/kg, po or 1.2 mg/kg, iv; type: ADME, organism-based; conditions: in vivo; procedure, shortened: as §1
[9] = Half life in rat at 1.2 mg/kg, iv; type: ADME, organism-based; conditions: in vivo; procedure, shortened: as §1
[10] = Cmax in rat at 6 mg/kg, po; type: ADME, organism-based; design: dose 6 mg/kg, route oral; conditions: in vivo; procedure, shortened: as §1
[11] = Volume of distribution at steady state in rat at 6 mg/kg, po or 1.2 mg/kg, iv; type: ADME, organism-based; conditions: in vivo, read-out: Vdss; procedure, shortened: as §1
[12] = Oral bioavailability in rat at 6 mg/kg; type: ADME, organism-based; conditions: in vivo; procedure, shortened: as §1
Rattus norvegicus [13] = experiment: Antiinflammatory activity in rat model of complete Freund's adjuvant-induced inflammatory pain assessed as reduction in thermal hyperalgesia by measuring radiant heat latency at 30 mg/kg, po measured after 30 mins post dose; type: functional, organism-based
Procedure, shortened: (§2)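 CFA rats were confirmed thermally hypersensitive by radiant heat latency (75% cut-off) on test day. They were then dosed p.o. at 2.5 mL/kg with 30 mg/kg in 10% NMP/20% Solutol, or vehicle alone. Paw withdrawal latency to radiant heat was read at 30, 60, 120, 180 and 300 min post-dose. One-way ANOVA with Dunnett's post test.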

Rattus norvegicus [14] = experiment: Antiinflammatory activity in rat model of complete Freund's adjuvant-induced inflammatory pain assessed as reduction in thermal hyperalgesia by measuring radiant heat latency at 30 mg/kg, po measured after 180 mins post dose; type: functional, organism-based; procedure, shortened: as §2
[15] = Plasma concentration in rat model of complete Freund's adjuvant-induced inflammatory pain at 30 mg/kg, po after 1 hr; type: ADME, organism-based
Procedure, shortened: (§3)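 In separate studies, drug levels in plasma, brain and spinal cord were measured in rats after a 30 mg/kg p.o. dose, sampled at 1 h or 2 h.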

[16] = Drug uptake in brain of rat model of complete Freund's adjuvant-induced inflammatory pain at 30 mg/kg, po after 1 hr; type: ADME, organism-based; conditions: read-out: Drug uptake; procedure, shortened: as §3
[17] = Drug uptake in spinal cord of rat model of complete Freund's adjuvant-induced inflammatory pain at 30 mg/kg, po after 1 hr; type: ADME, organism-based; conditions: read-out: Drug uptake; procedure, shortened: as §3
[18] = AUClast in rat at 10 mg/kg, po; type: ADME, organism-based; design: dose 10 mg/kg, time 0 - last, route oral; conditions: in vivo; procedure, shortened: as §1
[19] = Clearance in rat at 10 mg/kg, po or 2 mg/kg, iv; type: ADME, organism-based; conditions: in vivo; procedure, shortened: as §1
[20] = Half life in rat at 2 mg/kg, iv; type: ADME, organism-based; conditions: in vivo; procedure, shortened: as §1
[21] = Cmax in rat at 10 mg/kg, po; type: ADME, organism-based; design: dose 10 mg/kg, route oral; conditions: in vivo; procedure, shortened: as §1
[22] = Volume of distribution at steady state in rat at 10 mg/kg, po or 2 mg/kg, iv; type: ADME, organism-based; conditions: in vivo, read-out: Vdss; procedure, shortened: as §1
[23] = Oral bioavailability in rat at 10 mg/kg; type: ADME, organism-based; conditions: in vivo; procedure, shortened: as §1
Rattus norvegicus [24] = experiment: Antinociceptive activity in Sprague-Dawley rat model of CCI-induced neuropathic pain assessed as reduction in acetone-induced nocifensive response at 30 mg/kg, po measured after 3 hrs relative to control; type: functional
Procedure, shortened: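 CCI rats were given 30 mg/kg p.o. in 10% Solutol/20% HP-β-CD, or vehicle. Cold allodynia was scored as brisk hindpaw withdrawal to acetone applied to the affected paw, over five applications, before dosing and hourly for 3 h. Percent inhibition is relative to the time-zero responses. Two-way repeated-measures ANOVA with Bonferroni test.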

[25] = Plasma concentration in rat model of complete Freund's adjuvant-induced inflammatory painat 30 mg/kg, po after 2 hrs; type: ADME, organism-based; procedure, shortened: as §3
[26] = Drug uptake in brain of rat model of complete Freund's adjuvant-induced inflammatory pain at 30 mg/kg, po after 2 hrs; type: ADME, organism-based; conditions: read-out: Drug uptake; procedure, shortened: as §3
[27] = molecular target: T1, Voltage-dependent N-type calcium channel subunit alpha-1B; experiment: Inhibition of high frequency stimulation-induced Cav2.2 (unknown origin) expressed in HEK293 cells at 5 uM at -80 mV holding membrane potential by automated patch clamp assay relative to control; type: cell-based
Procedure, shortened: (§4)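 Automated whole-cell patch clamp (QPatch-HT) on HEK293 cells stably expressing Cav2.2. Each trial was the 4th train at each drug concentration. 60 μM CdCl2 set the 0% level, and vehicle-treated cells were used to correct for rundown.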
Target sequence in this assay (Q00975 whole entry, looked up): as the sequence (Q00975 whole entry) above

[28] = molecular target: T1, Voltage-dependent N-type calcium channel subunit alpha-1B; experiment: Inhibition of low frequency stimulation-induced Cav2.2 (unknown origin) expressed in HEK293 cells at 5 uM at -80 mV holding membrane potential by automated patch clamp assay relative to control; type: cell-based; procedure, shortened: as §4
Target sequence in this assay (Q00975 whole entry, looked up): as the sequence (Q00975 whole entry) above

Chain of Voltage-gated inwardly rectifying potassium channel KCNH2 (Q12809 whole entry): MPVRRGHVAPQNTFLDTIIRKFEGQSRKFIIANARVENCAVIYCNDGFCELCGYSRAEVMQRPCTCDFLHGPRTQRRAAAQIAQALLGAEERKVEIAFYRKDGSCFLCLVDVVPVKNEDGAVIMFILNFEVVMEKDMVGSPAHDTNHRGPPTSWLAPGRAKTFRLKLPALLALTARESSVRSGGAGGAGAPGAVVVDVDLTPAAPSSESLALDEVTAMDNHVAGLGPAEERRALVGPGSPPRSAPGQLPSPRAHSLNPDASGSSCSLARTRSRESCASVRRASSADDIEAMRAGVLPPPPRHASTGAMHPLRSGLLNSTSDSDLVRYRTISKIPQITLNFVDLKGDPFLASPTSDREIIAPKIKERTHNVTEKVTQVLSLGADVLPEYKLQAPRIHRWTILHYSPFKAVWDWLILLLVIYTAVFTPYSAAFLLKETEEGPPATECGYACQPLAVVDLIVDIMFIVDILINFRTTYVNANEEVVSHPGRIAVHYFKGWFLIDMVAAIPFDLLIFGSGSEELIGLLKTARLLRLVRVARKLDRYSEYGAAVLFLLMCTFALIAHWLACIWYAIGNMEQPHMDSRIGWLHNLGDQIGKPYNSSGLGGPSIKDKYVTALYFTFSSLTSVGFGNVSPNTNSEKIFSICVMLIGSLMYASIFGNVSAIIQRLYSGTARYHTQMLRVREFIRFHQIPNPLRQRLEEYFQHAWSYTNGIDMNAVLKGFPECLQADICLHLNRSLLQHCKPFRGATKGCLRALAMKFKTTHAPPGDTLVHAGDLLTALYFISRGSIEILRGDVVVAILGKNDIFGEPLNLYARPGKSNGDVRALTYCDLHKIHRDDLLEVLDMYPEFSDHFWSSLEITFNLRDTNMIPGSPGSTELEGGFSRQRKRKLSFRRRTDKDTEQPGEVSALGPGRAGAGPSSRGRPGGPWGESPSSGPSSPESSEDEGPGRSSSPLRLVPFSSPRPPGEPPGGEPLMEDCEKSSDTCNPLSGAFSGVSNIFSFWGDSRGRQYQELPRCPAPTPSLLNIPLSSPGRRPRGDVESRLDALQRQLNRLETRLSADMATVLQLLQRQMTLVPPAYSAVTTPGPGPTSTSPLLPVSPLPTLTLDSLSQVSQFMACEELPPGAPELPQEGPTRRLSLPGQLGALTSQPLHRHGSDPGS

SMILES	remaining at 10 min [1]	remaining at 10 min [2]	pIC50 [3]	pIC50 [5]	pIC50 [6]	other results
CC1(C)CC(c2cc(-c3ccc(Cl)cc3)n(-c3ccccn3)n2)CC(C)(C)O1	–	–	7.92	–	–	–
COc1ccccc1-n1nc(C2CC(C)(C)OC(C)(C)C2)cc1-c1csc(Cl)c1	–	–	8.22	7.55	7.21	pIC50 [4]: 4.59; inhibition at 1 µM (L-type calcium channel): 12%; AUC(0-t) [7]: 2660 ng·h/mL; clearance [8]: 15.9 mL/min/kg; half-life [9]: 10.2 h; Cmax [10]: 369 ng/mL; Vd [11]: 10.2 L/kg; bioavailability [12]: 49%; Activity (Rattus norvegicus [13]): Active; Activity (Rattus norvegicus [14]): inactive; concentration at 1 h [15]: 1100 nM; concentration at 1 h [16]: 2200 nM; concentration at 1 h [17]: 1900 nM
CC1(C)CC(c2cc(-c3ccc(Cl)cc3)n(-c3ccncc3)n2)CC(C)(C)O1	–	–	8.15	–	–	–
COc1ccccc1-n1nc(C2CC(C)(C)OC(C)(C)C2)cc1-c1ccnc(Cl)c1	–	–	–	6.60	6.13	–
COc1ccccc1-n1nc(C2CC(C)(C)OC(C)(C)C2)cc1-c1ccc(C)nc1	–	–	8.22	–	–	–
COc1ccccc1-n1nc([C@@H]2CCO[C@H](C(C)C)C2)cc1-c1ccc(Cl)cc1 (relative stereo)	66%	21%	8.15	–	–	–
COCCCc1cc(-c2ccc(Cl)cc2)n(-c2ccccc2OC)n1	58%	4%	–	–	–	inhibition [27]: 50%; inhibition [28]: 50%
COc1ccccc1-n1nc([C@@H]2CCO[C@@H](C(C)C)C2)cc1-c1ccc(Cl)cc1 (relative stereo)	26%	14%	7.70	–	–	–
COc1ccccc1-n1nc(C2CCOCC2)cc1-c1ccc(Cl)cc1	75%	8%	7.52	–	–	–

Second part, led by results:

remaining at 10 min [1]	remaining at 10 min [2]	pIC50 [3]	pIC50 [5]	pIC50 [6]	SMILES	other results
40%	14%	8.70	–	–	COc1ccccc1-n1nc(C2C[C@H](C)O[C@@H](C)C2)cc1-c1ccc(Cl)cc1 (relative stereo)	–
96%	37%	8.52	–	–	COc1ccccc1-n1nc(C2=CC(C)(C)OC(C)(C)C2)cc1-c1ccc(Cl)cc1	–
–	–	8.70	7.54	7.21	CCOc1ccc(-c2cc(C3CC(C)(C)OC(C)(C)C3)nn2-c2ccccc2OC)cc1	–
97%	96%	9.00	7.80	7.62	COc1ccccc1-n1nc(C2CC(C)(C)OC(C)(C)C2)cc1-c1ccc(Cl)cc1	pIC50 [4]: 4.70; inhibition at 1 µM (L-type calcium channel): 0%; AUC(0-t) [18]: 1500 ng·h/mL; clearance [19]: 37 mL/min/kg; half-life [20]: 15.4 h; Cmax [21]: 127 ng/mL; Vd [22]: 33.3 L/kg; bioavailability [23]: 36%; Activity (Rattus norvegicus [13]): Active; Activity (Rattus norvegicus [14]): inactive; inhibition in vivo at 30 mg/kg (Rattus norvegicus [24]): 51%; concentration at 2 h [25]: 700 nM; concentration at 2 h [26]: 1200 nM
–	–	9.00	7.00	6.23	CCN(CC)c1ccccc1-n1nc(C2CC(C)(C)OC(C)(C)C2)cc1-c1ccc(Cl)cc1	–
–	–	8.30	7.36	6.70	CCOc1ccc(-c2cc(C3CC(C)(C)OC(C)(C)C3)nn2-c2ccccc2OC)cn1	–
98%	21%	8.70	7.26	6.82	COc1ccccc1-n1nc(C2CCOC(C)(C)C2)cc1-c1ccc(Cl)cc1 (stereo not given)	–
64%	18%	8.52	7.92	7.04	COc1ccccc1-n1nc([C@H]2C[C@@H](C)O[C@@H](C)C2)cc1-c1ccc(Cl)cc1	–
–	–	9.00	7.07	6.89	COc1ccccc1-n1nc(C2CC(C)(C)OC(C)(C)C2)cc1-c1ccc(C#N)cc1	–
